Source: ChEMBL document CHEMBL1641550, “Efficient synthesis and biological evaluation of epiceanothic acid and related compounds” (Bioorg Med Chem Lett, 2011)
Structures can show the parent of a compound that is named as a salt.

Legend:
HeLa = test: Cytotoxicity against human HeLa cells after 48 hrs by MTT assay; type: functional, cell-based
How it was run: (§1)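 Cells seeded and allowed to adhere at 37 °C in a CO2 incubator, then exposed for 48 h to 0.0001, 0.0005, 0.001, 0.005, 0.01, 0.05 or 0.1 mmol·L−1 compound. MTT (5%) added for a further 4 h, absorbance read at 570 nm.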

BGC-823 = test: Cytotoxicity against human BGC823 cells after 48 hrs by MTT assay; type: functional, cell-based; how it was run: as §1
A549 = test: Cytotoxicity against human A549 cells after 48 hrs by MTT assay; type: functional, cell-based; settings: A549, 48 h; how it was run: as §1
[1] = biological target: T1, Glycogen phosphorylase, muscle form (Oryctolagus cuniculus, UniProt P00489); test: Inhibition of rabbit muscle glycogen phosphorylase a
T1 sequence (P00489 whole entry): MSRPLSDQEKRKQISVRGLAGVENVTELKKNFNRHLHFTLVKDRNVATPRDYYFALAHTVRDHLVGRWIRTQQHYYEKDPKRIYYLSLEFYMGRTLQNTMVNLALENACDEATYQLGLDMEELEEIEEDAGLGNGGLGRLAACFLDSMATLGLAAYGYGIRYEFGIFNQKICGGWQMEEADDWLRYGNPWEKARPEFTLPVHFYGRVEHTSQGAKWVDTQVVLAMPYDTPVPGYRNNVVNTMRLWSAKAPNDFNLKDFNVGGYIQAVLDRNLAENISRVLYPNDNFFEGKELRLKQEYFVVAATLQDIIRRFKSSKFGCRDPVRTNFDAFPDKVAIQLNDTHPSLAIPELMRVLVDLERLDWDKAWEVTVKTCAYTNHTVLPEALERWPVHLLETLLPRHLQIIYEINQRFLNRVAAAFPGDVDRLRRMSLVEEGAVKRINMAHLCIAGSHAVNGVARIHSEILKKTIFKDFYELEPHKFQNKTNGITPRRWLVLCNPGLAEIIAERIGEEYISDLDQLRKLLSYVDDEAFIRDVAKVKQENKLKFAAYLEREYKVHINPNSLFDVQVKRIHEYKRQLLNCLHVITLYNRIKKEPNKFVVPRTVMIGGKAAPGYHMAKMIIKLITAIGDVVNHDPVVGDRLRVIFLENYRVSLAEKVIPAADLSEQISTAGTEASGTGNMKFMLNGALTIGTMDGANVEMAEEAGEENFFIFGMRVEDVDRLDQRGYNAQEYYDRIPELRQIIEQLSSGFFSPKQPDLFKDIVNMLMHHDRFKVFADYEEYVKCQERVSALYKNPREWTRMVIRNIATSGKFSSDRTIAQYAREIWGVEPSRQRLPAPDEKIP

MCF7 = test: Cytotoxicity against human MCF7 cells after 48 hrs by MTT assay; type: functional, cell-based; settings: MCF7, 48 h; how it was run: as §1
PC-3 = test: Cytotoxicity against human PC3 cells after 48 hrs by MTT assay; type: functional, cell-based; how it was run: as §1
[2] = tested on: Human immunodeficiency virus 1; test: Antiviral activity against Human immunodeficiency virus 1 NL4-3 infected in MT4 lymphocytes assessed as p24 antigen level by ELISA; type: functional, organism-based
How it was run: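 HIV-1 NL4-3 variants at MOI 0.01 infect MT-4 cells in a replication screening assay run in 96-well format.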

MT4 = test: Cytotoxicity against human MT4 lymphocytes after 48 hrs by MTT assay; type: cell-based
[3] = Therapeutic index, ratio of IC50 for human lymphocytes to EC50 for Human immunodeficiency virus 1 NL4-3; settings: read-out: TI
[4] = Homo sapiens, PC-3, 48 h, read-out: IC50
[5] = Homo sapiens, HeLa, 48 h, read-out: IC50
[6] = Homo sapiens, BGC-823, 48 h, read-out: IC50
[7] = Human immunodeficiency virus 1, NL4-3, read-out: EC50
[8] = Homo sapiens, MT4, 48 h, read-out: IC50

| Structure (SMILES) | IC50 (HeLa; hela) | IC50 (BGC-823; bgc-823) | IC50 (A549) [µM] | IC50 ([1]; read-out: IC50) [µM] | IC50 (MCF7) [µM] | IC50 (PC-3; [4]) [µM] | IC50 (HeLa; [5]) [µM] | IC50 (BGC-823; [6]) [µM] | IC50 (PC-3; pc-3) | EC50 [2] | IC50 (MT4; mt4) | IC50 [1] | EC50 [2, 7] [µM] | IC50 (MT4; [8]) [µM] | selectivity ratio [3] |
| --- | --- | --- | --- | --- | --- | --- | --- | --- | --- | --- | --- | --- | --- | --- | --- |
| C=C(C)[C@@H]1CC[C@]2(COC(c3ccccc3)(c3ccccc3)c3ccccc3)CC[C@]3(C)[C@H](CC[C@@H]4[C@@](C)(CC(=O)O)[C@H](C(C)(C)C(=O)O)CC[C@]43C)[C@@H]12 | Not Active | Not Active | 136 | 0.21 | 560 | 6.75 |  |  |  |  |  |  |  |  |  |
| C=C(C)[C@@H]1CC[C@]2(COC(c3ccccc3)(c3ccccc3)c3ccccc3)CC[C@]3(C)[C@H](CC[C@@H]4[C@@](C)(CC(=O)OC)[C@H](C(C)(C)C(=O)OC)CC[C@]43C)[C@@H]12 |  |  | 996 | 2.87 | 374 | 5.32 | 17.1 | 9.54 |  |  |  |  |  |  |  |
| C=C(C)[C@@H]1CC[C@]2(COC(c3ccccc3)(c3ccccc3)c3ccccc3)CC[C@]3(C)[C@H](CC[C@@H]4[C@@]5(C)[C@H](C(=O)OC)[C@H](O)C(C)(C)[C@@H]5CC[C@]43C)[C@@H]12 | Not Active |  | 770 | 20.1 | 398 |  |  |  | Not Active |  |  |  |  |  |  |
| C=C(C)[C@@H]1CC[C@]2(COC(c3ccccc3)(c3ccccc3)c3ccccc3)CC[C@]3(C)[C@H](CC[C@@H]4[C@@]5(C)[C@H](C(=O)OC)[C@H](OC(C)=O)C(C)(C)[C@@H]5CC[C@]43C)[C@@H]12 | Not Active | Not Active | 892 | 15.2 | 565 |  |  |  | Not Active | Not Active | Not Active |  |  |  |  |
| C=C(C)[C@@H]1CC[C@]2(CO)CC[C@]3(C)[C@H](CC[C@@H]4[C@@]5(C)[C@H](C(=O)OC)[C@H](OC(C)=O)C(C)(C)[C@@H]5CC[C@]43C)[C@@H]12 |  |  | 62.9 |  | 604 | 66.3 |  | 25.9 |  | Not Active | Not Active | Not Active |  |  |  |
| C=C(C)[C@@H]1CC[C@]2(C=O)CC[C@]3(C)[C@H](CC[C@@H]4[C@@]5(C)[C@H](C(=O)OC)[C@H](OC(C)=O)C(C)(C)[C@@H]5CC[C@]43C)[C@@H]12 |  |  | 194 | 53.8 | 32.5 | 8.51 | 105 | 12.7 |  | Not Active | Not Active |  |  |  |  |
| C=C(C)[C@@H]1CC[C@]2(C(=O)O)CC[C@]3(C)[C@H](CC[C@@H]4[C@@]5(C)[C@H](C(=O)OC)[C@H](OC(C)=O)C(C)(C)[C@@H]5CC[C@]43C)[C@@H]12 |  |  | 0.89 | 46.4 | 0.33 | 10.8 | 56.7 | 7.64 |  | Not Active | Not Active |  |  |  |  |
| C=C(C)[C@@H]1CC[C@]2(CO)CC[C@]3(C)[C@H](CC[C@@H]4[C@@]5(C)CC[C@H](O)C(C)(C)[C@@H]5CC[C@]43C)[C@@H]12 [BETULIN] |  |  |  | 41.5 |  |  |  |  |  | Not Active | Not Active |  |  |  |  |
| C=C(C)[C@@H]1CC[C@]2(C(=O)O)CC[C@]3(C)[C@H](CC[C@@H]4[C@@]5(C)CC[C@H](OC(=O)CC(C)(C)C(=O)O)C(C)(C)[C@@H]5CC[C@]43C)[C@@H]12 [BEVIRIMAT] |  |  |  |  |  |  |  |  |  |  |  |  | 0.082 | 15.2 | 185 |
| COc1cccc2c1C(=O)c1c(O)c3c(c(O)c1C2=O)C[C@@](O)(C(=O)CO)C[C@@H]3O[C@H]1C[C@H](N)[C@H](O)[C@H](C)O1 [DOXORUBICIN HYDROCHLORIDE] |  |  | 0.54 |  | 1.65 | 0.68 |  |  |  |  |  |  |  |  |  |
| C=C(C)[C@@H]1CC[C@]2(C(=O)O)CC[C@]3(C)[C@H](CC[C@@H]4[C@@]5(C)[C@H](C(=O)O)[C@H](O)C(C)(C)[C@@H]5CC[C@]43C)[C@@H]12 [EPICEANOTHIC ACID] |  |  | 16.8 | 194 | 87.2 | 19.7 |  | 2.41 |  |  |  |  | 15.6 | 38.9 | 2.49 |
